Test results as given in ChEMBL document CHEMBL3808332, “Identification of novel aminopiperidine derivatives for antibacterial activity against Gram-positive bacteria” (Bioorg Med Chem Lett, 2016).
pIC50: −log10 of the molar value. ≈ marks a conversion by molar mass, not a printed value.

Assays:
[1] = test system: Streptococcus pneumoniae; experiment: Antibacterial activity against Penicillin-resistant Streptococcus pneumoniae after 24 hrs by microdilution method; format: functional
[2] = test system: Enterococcus faecium; experiment: Antibacterial activity against vancomycin-resistant Enterococcus faecium after 24 hrs by microdilution method; format: functional
[3] = test system: Enterococcus faecalis; experiment: Antibacterial activity against vancomycin-resistant Enterococcus faecalis after 24 hrs by microdilution method; format: functional
[4] = test system: Staphylococcus aureus; experiment: Antibacterial activity against methicillin-resistant Staphylococcus aureus after 24 hrs by microdilution method; format: functional
[5] = molecular target: T1, Peptide deformylase (Staphylococcus aureus) (UniProt P68826); experiment: Inhibition of Staphylococcus aureus PDF using formyl-methionine-alanine-serine as substrate assessed as increase in NADH levels at 30 nM by microtiter ELISA
T1 sequence (whole entry): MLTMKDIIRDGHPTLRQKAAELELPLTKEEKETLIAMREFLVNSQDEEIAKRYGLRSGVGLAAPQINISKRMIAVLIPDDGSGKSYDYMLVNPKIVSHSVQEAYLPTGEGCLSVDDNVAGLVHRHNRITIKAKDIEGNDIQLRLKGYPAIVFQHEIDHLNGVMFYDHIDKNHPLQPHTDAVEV

[6] = Volume of distribution at steady state in iv/po dosed mouse plasma by LC-MS/MS analysis; format: ADME, organism-based; settings: read-out: Vdss
Procedure, shortened: (§1)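 Mice, n = 3–5 per group, given the compound intravenously and orally. Plasma pharmacokinetic parameters were derived: total plasma clearance, steady-state volume of distribution, apparent terminal elimination half-life, Tmax after oral dosing, and absolute oral bioavailability (%F).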

[7] = Apparent terminal half life in iv/po dosed mouse plasma by LC-MS/MS analysis; format: ADME, organism-based; settings: read-out: betat1/2(app) (converted); procedure, shortened: as §1
[8] = molecular target: T2, Peptide deformylase (Staphylococcus aureus, UniProt P68826); experiment: Inhibition of Staphylococcus aureus PDF using formyl-methionine-alanine-serine as substrate assessed as increase in NADH levels by microtiter ELISA
T2 sequence (P68826 whole entry): T1 sequence (whole entry)

[9] = Apparent oral bioavailability in mouse plasma by LC-MS/MS analysis; format: ADME, organism-based; procedure, shortened: as §1
[10] = molecular target: T1, Peptide deformylase (Staphylococcus aureus); experiment: Inhibition of Staphylococcus aureus PDF using formyl-methionine-alanine-serine as substrate assessed as increase in NADH levels at 10 nM by microtiter ELISA
[11] = molecular target: T1, Peptide deformylase (Staphylococcus aureus); experiment: Inhibition of Staphylococcus aureus PDF using formyl-methionine-alanine-serine as substrate assessed as increase in NADH levels at 100 nM by microtiter ELISA
[12] = Tmax in iv/po dosed mouse plasma by LC-MS/MS analysis; format: ADME, organism-based; procedure, shortened: as §1
[13] = molecular target: T1, Peptide deformylase (Staphylococcus aureus); experiment: Inhibition of Staphylococcus aureus PDF using formyl-methionine-alanine-serine as substrate assessed as increase in NADH levels at 3 nM by microtiter ELISA
[14] = Plasma clearance in iv/po dosed mouse by LC-MS/MS analysis; format: ADME, organism-based; procedure, shortened: as §1
[15] = test system: Pseudomonas aeruginosa; experiment: Antibacterial activity against Pseudomonas aeruginosa after 24 hrs by microdilution method; format: functional
[16] = test system: Escherichia coli; experiment: Antibacterial activity against Escherichia coli after 24 hrs by microdilution method; format: functional

Structure (SMILES)	MIC [1]	MIC [2]	MIC [3]	MIC [4]	MIC [15]	MIC [16]	further results
CC(C)(C)[C@H](NC(=O)[C@H](CC1CCCC1)CN(O)C=O)C(=O)N1CCC(NCc2ccc(O)c(O)c2)CC1	12.5 µg/mL (≈ 23.5 µM)	> 50 µg/mL	> 50 µg/mL	> 50 µg/mL			
CC(C)(C)[C@H](NC(=O)[C@H](CC1CCCC1)CN(O)C=O)C(=O)N1CCC(NCc2ccc(C#N)cc2)CC1	0.4 µg/mL (≈ 0.761 µM)	0.8 µg/mL (≈ 1.52 µM)	0.8 µg/mL (≈ 1.52 µM)	3.1 µg/mL (≈ 5.9 µM)			inhibition [5]: 54%; Vd [6]: 3.49 L/kg; half-life [7]: 21.6 min; pIC50 [8]: 7.52; bioavailability [9]: 103%; inhibition [10]: 19%; inhibition [11]: 77%; Tmax [12]: 30 min; inhibition [13]: -6%; clearance [14]: 51.5 mL/min/kg
CC(C)(C)[C@H](NC(=O)[C@H](CC1CCCC1)CN(O)C=O)C(=O)N1CCC(NCc2ccc[nH]2)CC1	6.3 µg/mL (≈ 12.9 µM)	> 50 µg/mL	> 50 µg/mL	> 50 µg/mL	> 50 µg/mL	> 50 µg/mL	
CC(C)(C)[C@H](NC(=O)[C@H](CC1CCCC1)CN(O)C=O)C(=O)N1CCC(NCc2ccc(O)cc2)CC1	3.1 µg/mL (≈ 6 µM)	50 µg/mL (≈ 96.8 µM)	> 50 µg/mL	> 50 µg/mL			
CC(C)(C)[C@H](NC(=O)[C@H](CC1CCCC1)CN(O)C=O)C(=O)N1CCC(NCc2ccccn2)CC1	1.6 µg/mL (≈ 3.19 µM)	12.5 µg/mL (≈ 24.9 µM)	12.5 µg/mL (≈ 24.9 µM)	25 µg/mL (≈ 49.8 µM)	> 50 µg/mL	> 50 µg/mL	
CC(=O)Nc1ccc(CNC2CCN(C(=O)[C@@H](NC(=O)[C@H](CC3CCCC3)CN(O)C=O)C(C)(C)C)CC2)cc1	1.6 µg/mL (≈ 2.87 µM)	25 µg/mL (≈ 44.8 µM)	12.5 µg/mL (≈ 22.4 µM)	> 50 µg/mL			
CC(C)(C)[C@H](NC(=O)[C@H](CC1CCCC1)CN(O)C=O)C(=O)N1CCC(NCc2ccc3c(c2)OCO3)CC1	1.6 µg/mL (≈ 2.94 µM)	0.8 µg/mL (≈ 1.47 µM)	3.1 µg/mL (≈ 5.69 µM)	6.3 µg/mL (≈ 11.6 µM)	> 50 µg/mL	> 50 µg/mL	
CC(C)(C)[C@H](NC(=O)[C@H](CC1CCCC1)CN(O)C=O)C(=O)N1CCC(NCc2ccccc2)CC1	0.8 µg/mL (≈ 1.6 µM)	0.8 µg/mL (≈ 1.6 µM)	1.6 µg/mL (≈ 3.2 µM)	3.1 µg/mL (≈ 6.19 µM)	> 50 µg/mL	> 50 µg/mL	
CC(C)(C)[C@H](NC(=O)[C@H](CC1CCCC1)CN(O)C=O)C(=O)N1CCC(NCc2ccco2)CC1	1.6 µg/mL (≈ 3.26 µM)	50 µg/mL (≈ 102 µM)	25 µg/mL (≈ 51 µM)	50 µg/mL (≈ 102 µM)	> 50 µg/mL	> 50 µg/mL	
CC(C)(C)[C@H](NC(=O)[C@H](CC1CCCC1)CN(O)C=O)C(=O)N1CCC(Nc2ccc3cn[nH]c3c2)CC1	0.4 µg/mL (≈ 0.759 µM)	1.6 µg/mL (≈ 3.04 µM)	6.3 µg/mL (≈ 12 µM)	12.5 µg/mL (≈ 23.7 µM)	> 50 µg/mL	> 50 µg/mL	
Cc1ccc(CNC2CCN(C(=O)[C@@H](NC(=O)[C@H](CC3CCCC3)CN(O)C=O)C(C)(C)C)CC2)cc1	0.4 µg/mL (≈ 0.777 µM)	0.4 µg/mL (≈ 0.777 µM)	3.1 µg/mL (≈ 6.02 µM)	6.3 µg/mL (≈ 12.2 µM)			
CN[C@@H](CC(C)C)C(=O)N[C@H]1C(=O)N[C@@H](CC(N)=O)C(=O)N[C@H]2C(=O)N[C@H]3C(=O)N[C@H](C(=O)N[C@@H](C(=O)O)c4cc(O)cc(O)c4-c4cc3ccc4O)[C@H](O)c3ccc(c(Cl)c3)Oc3cc2cc(c3O[C@H]2O[C@@H](CO)[C@H](O)[C@@H](O)[C@@H]2O[C@@H]2C[C@@](C)(N)[C@@H](O)[C@@H](C)O2)Oc2ccc(cc2Cl)[C@H]1O	0.8 µg/mL (≈ 0.552 µM)	> 50 µg/mL	> 50 µg/mL	3.1 µg/mL (≈ 2.14 µM)	> 50 µg/mL	> 50 µg/mL	
CC(C)(C)[C@H](NC(=O)[C@H](CC1CCCC1)CN(O)C=O)C(=O)N1CCN(Cc2ccc3c(c2)OCO3)CC1							inhibition [5]: 34%; pIC50 [8]: 7.52; inhibition [10]: 1%; inhibition [11]: 72%
CC(C)(C)[C@H](NC(=O)[C@H](CC1CCCC1)CN(O)C=O)C(=O)N1CCC(NC(=O)c2ccc(C#N)cc2)CC1							Vd [6]: 2.54 L/kg; half-life [7]: 55.2 min; bioavailability [9]: 55.5%; Tmax [12]: 40.2 min; clearance [14]: 44 mL/min/kg
CC(C)(C)[C@H](NC(=O)[C@H](CC1CCCC1)CN(O)C=O)C(=O)N1CCC(NCc2nc3ccccc3[nH]2)CC1	1.6 µg/mL (≈ 2.96 µM)	12.5 µg/mL (≈ 23.1 µM)	6.3 µg/mL (≈ 11.7 µM)	6.3 µg/mL (≈ 11.7 µM)	> 50 µg/mL	> 50 µg/mL	
CC(C)(C)[C@H](NC(=O)[C@H](CC1CCCC1)CN(O)C=O)C(=O)N1CCC(NCc2ccc(F)cc2)CC1	0.4 µg/mL (≈ 0.771 µM)	0.4 µg/mL (≈ 0.771 µM)	3.1 µg/mL (≈ 5.98 µM)	6.3 µg/mL (≈ 12.1 µM)			
CC(C)(C)[C@H](NC(=O)[C@H](CC1CCCC1)CN(O)C=O)C(=O)N1CCC(NCc2ccc3[nH]ccc3c2)CC1	0.8 µg/mL (≈ 1.48 µM)	6.3 µg/mL (≈ 11.7 µM)	3.1 µg/mL (≈ 5.74 µM)	6.3 µg/mL (≈ 11.7 µM)	> 50 µg/mL	> 50 µg/mL	
COc1ccc(CNC2CCN(C(=O)[C@@H](NC(=O)[C@H](CC3CCCC3)CN(O)C=O)C(C)(C)C)CC2)c(OC)c1	0.8 µg/mL (≈ 1.43 µM)	3.1 µg/mL (≈ 5.53 µM)	6.3 µg/mL (≈ 11.2 µM)	25 µg/mL (≈ 44.6 µM)			
CC(C)(C)[C@H](NC(=O)[C@H](CC1CCCC1)CN(O)C=O)C(=O)N1CCC(Nc2ccccc2)CC1	0.8 µg/mL (≈ 1.64 µM)	0.8 µg/mL (≈ 1.64 µM)	3.1 µg/mL (≈ 6.37 µM)	6.3 µg/mL (≈ 12.9 µM)	> 50 µg/mL	> 50 µg/mL	
COC(=O)c1ccc(CNC2CCN(C(=O)[C@@H](NC(=O)[C@H](CC3CCCC3)CN(O)C=O)C(C)(C)C)CC2)cc1	0.8 µg/mL (≈ 1.43 µM)	3.1 µg/mL (≈ 5.55 µM)	6.3 µg/mL (≈ 11.3 µM)	12.5 µg/mL (≈ 22.4 µM)			
CC(C)(C)[C@H](NC(=O)[C@H](CC1CCCC1)CN(O)C=O)C(=O)N1CCC(N)CC1	1.6 µg/mL (≈ 3.9 µM)	> 50 µg/mL	50 µg/mL (≈ 122 µM)	> 50 µg/mL	> 50 µg/mL	> 50 µg/mL	
COc1ccc(CNC2CCN(C(=O)[C@@H](NC(=O)[C@H](CC3CCCC3)CN(O)C=O)C(C)(C)C)CC2)cc1	0.8 µg/mL (≈ 1.51 µM)	1.6 µg/mL (≈ 3.01 µM)	6.3 µg/mL (≈ 11.9 µM)	12.5 µg/mL (≈ 23.6 µM)			
CC(C)(C)[C@H](NC(=O)[C@H](CC1CCCC1)CN(O)C=O)C(=O)N1CCC(Nc2ccc3c(c2)OCO3)CC1	0.4 µg/mL (≈ 0.754 µM)	1.6 µg/mL (≈ 3.02 µM)	3.1 µg/mL (≈ 5.84 µM)	6.3 µg/mL (≈ 11.9 µM)	> 50 µg/mL	> 50 µg/mL	
